# Residue numbers refer to the chain shown, from its start.
# Key:
# Details in all cases: stereoisomer not certain
# [1] = biological target: T1, OR2W1 (Homo sapiens) (UniProt Q9Y3N9)
# T1 sequence (whole entry): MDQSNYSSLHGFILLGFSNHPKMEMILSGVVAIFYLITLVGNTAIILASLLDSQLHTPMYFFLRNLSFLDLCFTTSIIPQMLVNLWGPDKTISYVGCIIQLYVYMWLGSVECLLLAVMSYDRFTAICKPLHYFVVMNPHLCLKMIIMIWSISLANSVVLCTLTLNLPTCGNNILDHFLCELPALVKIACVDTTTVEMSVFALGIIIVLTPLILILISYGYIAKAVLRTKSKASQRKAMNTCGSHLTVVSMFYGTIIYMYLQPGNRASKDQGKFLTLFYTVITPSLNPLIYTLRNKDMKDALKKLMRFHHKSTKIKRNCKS
# Procedure, shortened: (§1)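 Each receptor–molecule pair is labelled responsive or non-responsive (inactive) according to whether the original authors judged the measured signal statistically different from baseline. The data were taken from the main text and supplementary material of published papers and checked for typos and inconsistencies. Assay methods differed by source, with transient luciferase assays in mammalian cell lines being common.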
# [2] = test system: T2, OR2W1
# T2 sequence (whole entry): T1 sequence (whole entry) with D296N
# Procedure, shortened: as §1
# [3] = test system: T3, OR2W1; remark: listed apart in the source
# T3 sequence (whole entry): T1 sequence (whole entry) with M81V
# Procedure, shortened: as §1
# [4] = biological target: T4, OR3A1 (Homo sapiens) (UniProt P47881)
# T4 sequence (whole entry): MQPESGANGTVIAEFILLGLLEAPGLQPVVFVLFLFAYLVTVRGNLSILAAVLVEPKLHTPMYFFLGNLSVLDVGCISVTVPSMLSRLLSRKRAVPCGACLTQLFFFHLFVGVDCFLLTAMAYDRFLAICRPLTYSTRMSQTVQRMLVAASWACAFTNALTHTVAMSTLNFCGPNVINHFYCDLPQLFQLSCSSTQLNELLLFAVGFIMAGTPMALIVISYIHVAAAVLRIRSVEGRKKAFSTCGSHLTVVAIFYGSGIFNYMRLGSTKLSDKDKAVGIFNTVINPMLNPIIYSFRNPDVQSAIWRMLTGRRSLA
# Procedure, shortened: as §1
# [5] = test system: OR2T7
# Procedure, shortened: as §1
# [6] = biological target: OR2T8 (Homo sapiens) (UniProt A6NH00)
# Procedure, shortened: as §1
# [7] = biological target: OR2V1 (Homo sapiens) (UniProt Q8NHB1)
# Procedure, shortened: as §1
# [8] = biological target: OR2V2 (Homo sapiens) (UniProt Q96R30)
# Procedure, shortened: as §1
# [9] = test system: OR2W1 G96V
# Procedure, shortened: as §1
# [10] = biological target: T5, OR2W3 (Homo sapiens) (UniProt Q7Z3T1)
# T5 sequence (whole entry): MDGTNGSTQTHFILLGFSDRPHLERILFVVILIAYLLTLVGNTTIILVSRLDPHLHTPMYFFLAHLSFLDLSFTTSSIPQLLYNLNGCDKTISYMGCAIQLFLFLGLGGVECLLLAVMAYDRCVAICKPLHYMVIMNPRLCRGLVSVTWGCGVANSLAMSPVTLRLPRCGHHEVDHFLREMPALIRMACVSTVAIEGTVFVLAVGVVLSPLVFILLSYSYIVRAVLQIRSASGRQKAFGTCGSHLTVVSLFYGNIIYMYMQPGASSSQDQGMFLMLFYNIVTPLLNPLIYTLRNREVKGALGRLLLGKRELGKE
# Procedure, shortened: as §1
# [11] = biological target: OR2W5P (Homo sapiens) (UniProt A6NFC9)
# Procedure, shortened: as §1
# [12] = biological target: OR2Y1 (Homo sapiens) (UniProt Q8NGV0)
# Procedure, shortened: as §1
# [13] = test system: OR2Y1
# Procedure, shortened: as §1
# [14] = biological target: OR2Z1 (Homo sapiens) (UniProt Q8NG97)
# Procedure, shortened: as §1
# [15] = test system: OR3A1
# Procedure, shortened: as §1
# Target sequence in this assay (as listed by the source): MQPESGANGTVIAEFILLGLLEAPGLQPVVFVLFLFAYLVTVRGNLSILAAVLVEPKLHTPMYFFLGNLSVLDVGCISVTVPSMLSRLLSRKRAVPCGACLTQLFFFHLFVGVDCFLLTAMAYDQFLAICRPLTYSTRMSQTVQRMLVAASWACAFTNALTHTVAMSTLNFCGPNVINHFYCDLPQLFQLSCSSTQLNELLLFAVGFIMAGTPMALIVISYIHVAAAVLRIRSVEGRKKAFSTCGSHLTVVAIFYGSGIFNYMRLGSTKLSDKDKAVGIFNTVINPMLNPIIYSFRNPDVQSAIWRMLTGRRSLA
# [16] = biological target: OR3A2 (Homo sapiens) (UniProt P47893)
# Procedure, shortened: as §1
# [17] = test system: OR3A2 R317K
# Procedure, shortened: as §1
# [18] = biological target: OR3A3 (Homo sapiens) (UniProt P47888)
# Procedure, shortened: as §1
# [19] = test system: OR3A3 T48I L132F
# Procedure, shortened: as §1
# [20] = test system: OR3A1; remark: listed apart in the source
# Procedure, shortened: as §1
# Target sequence in this assay (as listed by the source): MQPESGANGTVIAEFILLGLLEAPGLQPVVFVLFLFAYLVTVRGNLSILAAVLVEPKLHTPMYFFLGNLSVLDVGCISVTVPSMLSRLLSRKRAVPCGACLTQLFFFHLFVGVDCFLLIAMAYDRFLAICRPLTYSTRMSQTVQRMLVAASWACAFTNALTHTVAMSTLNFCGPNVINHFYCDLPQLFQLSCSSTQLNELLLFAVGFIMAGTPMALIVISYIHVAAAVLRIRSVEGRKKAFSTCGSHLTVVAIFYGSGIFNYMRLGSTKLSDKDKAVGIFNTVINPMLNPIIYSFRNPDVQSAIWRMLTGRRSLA
# 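Further: active if original authors judged signal statistically different from baseline.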
# OR2Y1 (Homo sapiens), sequence (Q8NGV0 whole entry): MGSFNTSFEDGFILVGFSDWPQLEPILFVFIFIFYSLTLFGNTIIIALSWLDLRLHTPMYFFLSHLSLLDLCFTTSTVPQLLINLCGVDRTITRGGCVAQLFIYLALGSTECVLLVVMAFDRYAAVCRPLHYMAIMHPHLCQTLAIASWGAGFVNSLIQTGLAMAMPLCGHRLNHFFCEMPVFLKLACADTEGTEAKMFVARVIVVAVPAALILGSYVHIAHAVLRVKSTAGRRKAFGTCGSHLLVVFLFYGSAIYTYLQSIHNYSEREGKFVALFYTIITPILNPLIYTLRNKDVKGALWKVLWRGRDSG
# OR3A2 (Homo sapiens), sequence (P47893 whole entry): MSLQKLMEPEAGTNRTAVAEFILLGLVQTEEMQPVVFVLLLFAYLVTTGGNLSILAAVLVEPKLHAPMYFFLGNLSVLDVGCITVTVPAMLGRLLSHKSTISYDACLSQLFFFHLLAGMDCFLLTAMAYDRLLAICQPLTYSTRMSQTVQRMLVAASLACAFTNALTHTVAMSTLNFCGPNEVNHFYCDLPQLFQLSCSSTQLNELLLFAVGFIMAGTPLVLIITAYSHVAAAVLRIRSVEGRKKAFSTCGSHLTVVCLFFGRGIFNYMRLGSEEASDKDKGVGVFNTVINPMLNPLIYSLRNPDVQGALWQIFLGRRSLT
# OR2T8 (Homo sapiens), sequence (A6NH00 whole entry): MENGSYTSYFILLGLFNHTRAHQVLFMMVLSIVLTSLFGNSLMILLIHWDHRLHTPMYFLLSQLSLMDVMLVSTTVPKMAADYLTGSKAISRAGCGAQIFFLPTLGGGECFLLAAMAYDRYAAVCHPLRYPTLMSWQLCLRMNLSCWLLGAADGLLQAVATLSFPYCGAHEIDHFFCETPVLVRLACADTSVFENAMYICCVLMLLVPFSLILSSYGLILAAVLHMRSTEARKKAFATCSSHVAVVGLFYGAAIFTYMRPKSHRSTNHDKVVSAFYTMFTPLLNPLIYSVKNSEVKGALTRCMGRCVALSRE
# OR2Z1 (Homo sapiens), sequence (Q8NG97 whole entry): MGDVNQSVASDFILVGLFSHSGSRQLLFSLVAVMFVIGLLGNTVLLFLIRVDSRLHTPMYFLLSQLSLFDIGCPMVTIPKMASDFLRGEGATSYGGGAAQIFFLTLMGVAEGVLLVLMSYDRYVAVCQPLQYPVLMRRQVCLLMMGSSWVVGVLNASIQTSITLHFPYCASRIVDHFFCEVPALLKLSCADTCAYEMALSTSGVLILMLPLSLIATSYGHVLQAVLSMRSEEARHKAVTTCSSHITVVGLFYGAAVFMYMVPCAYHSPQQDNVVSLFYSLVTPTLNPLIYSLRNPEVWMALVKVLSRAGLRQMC
# OR2V1 (Homo sapiens), sequence (Q8NHB1 whole entry): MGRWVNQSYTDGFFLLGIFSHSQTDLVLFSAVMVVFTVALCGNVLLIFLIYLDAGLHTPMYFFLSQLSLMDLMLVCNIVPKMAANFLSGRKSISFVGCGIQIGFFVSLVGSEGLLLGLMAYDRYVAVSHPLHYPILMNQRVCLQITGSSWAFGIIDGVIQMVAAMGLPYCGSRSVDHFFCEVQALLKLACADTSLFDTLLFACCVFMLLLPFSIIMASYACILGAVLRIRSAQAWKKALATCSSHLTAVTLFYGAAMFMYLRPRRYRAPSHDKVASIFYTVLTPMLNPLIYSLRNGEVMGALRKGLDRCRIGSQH
# OR3A3 (Homo sapiens), sequence (P47888 whole entry): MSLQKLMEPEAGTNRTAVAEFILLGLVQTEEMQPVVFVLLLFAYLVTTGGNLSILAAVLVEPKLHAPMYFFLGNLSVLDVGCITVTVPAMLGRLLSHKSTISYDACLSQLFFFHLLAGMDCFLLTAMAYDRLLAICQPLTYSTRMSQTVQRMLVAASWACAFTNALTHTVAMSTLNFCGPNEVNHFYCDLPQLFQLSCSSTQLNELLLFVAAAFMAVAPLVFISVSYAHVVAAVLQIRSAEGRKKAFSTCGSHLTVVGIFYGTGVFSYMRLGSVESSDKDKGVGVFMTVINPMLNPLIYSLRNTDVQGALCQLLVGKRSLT
# OR2V2 (Homo sapiens), sequence (Q96R30 whole entry): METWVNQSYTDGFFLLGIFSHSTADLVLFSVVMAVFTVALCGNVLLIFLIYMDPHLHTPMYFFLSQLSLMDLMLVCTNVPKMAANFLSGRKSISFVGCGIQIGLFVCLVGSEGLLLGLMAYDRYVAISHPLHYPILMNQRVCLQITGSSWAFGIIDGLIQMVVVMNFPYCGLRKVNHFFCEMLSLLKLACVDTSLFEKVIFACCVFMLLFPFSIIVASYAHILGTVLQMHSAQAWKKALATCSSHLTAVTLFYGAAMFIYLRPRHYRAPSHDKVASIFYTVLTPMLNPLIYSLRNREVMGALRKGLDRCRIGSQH
# OR3A2 R317K, sequence (as listed by the source, stated change not applied): as the sequence (P47893 whole entry) above, with R317K counted along it
# OR2Y1, sequence (as listed by the source): as the sequence (Q8NGV0 whole entry) above, with V200L counted along it
# OR2T7, sequence (as listed by the source): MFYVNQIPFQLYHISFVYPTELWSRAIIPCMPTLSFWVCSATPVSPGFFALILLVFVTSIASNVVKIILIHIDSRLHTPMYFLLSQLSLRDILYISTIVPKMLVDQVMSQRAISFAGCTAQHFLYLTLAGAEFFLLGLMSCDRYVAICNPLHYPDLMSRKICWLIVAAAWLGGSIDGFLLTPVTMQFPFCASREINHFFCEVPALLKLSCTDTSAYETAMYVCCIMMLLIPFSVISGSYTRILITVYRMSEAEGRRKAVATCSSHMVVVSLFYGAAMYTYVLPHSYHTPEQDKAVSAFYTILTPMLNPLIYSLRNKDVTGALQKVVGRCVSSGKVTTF
# OR2W5P (Homo sapiens), sequence (A6NFC9 whole entry): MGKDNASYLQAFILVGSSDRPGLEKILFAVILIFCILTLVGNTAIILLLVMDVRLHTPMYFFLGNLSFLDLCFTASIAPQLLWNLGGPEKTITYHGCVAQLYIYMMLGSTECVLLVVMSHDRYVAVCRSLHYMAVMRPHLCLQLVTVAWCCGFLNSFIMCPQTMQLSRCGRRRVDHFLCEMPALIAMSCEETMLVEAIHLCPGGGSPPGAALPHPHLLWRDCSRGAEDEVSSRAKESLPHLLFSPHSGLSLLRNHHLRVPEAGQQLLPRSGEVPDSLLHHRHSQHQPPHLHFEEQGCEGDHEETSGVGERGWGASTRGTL
# OR2W1 G96V, sequence (as listed by the source, stated change not applied): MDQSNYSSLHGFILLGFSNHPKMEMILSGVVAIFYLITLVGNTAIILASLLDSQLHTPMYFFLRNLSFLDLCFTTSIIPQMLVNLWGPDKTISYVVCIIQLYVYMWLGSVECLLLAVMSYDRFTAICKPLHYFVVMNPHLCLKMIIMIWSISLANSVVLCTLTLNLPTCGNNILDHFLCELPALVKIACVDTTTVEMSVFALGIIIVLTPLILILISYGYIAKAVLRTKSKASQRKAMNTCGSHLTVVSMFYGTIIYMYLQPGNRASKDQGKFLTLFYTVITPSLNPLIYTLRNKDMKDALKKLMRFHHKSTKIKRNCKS
compound,measurement,setting,value
O=Cc1ccc2c(c1)OCO2,odorant receptor agonist call,[1],active
same,odorant receptor agonist call,[2],active
same,odorant receptor agonist call,[3],active
same,odorant receptor agonist call,[4],inactive
C=CCc1ccccc1,odorant receptor agonist call,[1],inactive
NCC(=O)c1ccccc1,odorant receptor agonist call,[1],inactive
C=CCc1ccc(OC)cc1,odorant receptor agonist call,[1],active
same,odorant receptor agonist call,[2],active
same,odorant receptor agonist call,[3],active
CC(=O)C=Cc1ccc2c(c1)OCO2,odorant receptor agonist call,[4],active
C=CCOC(=O)Cc1ccccc1,odorant receptor agonist call,[5],inactive
same,odorant receptor agonist call,[6],inactive
same,odorant receptor agonist call,[7],inactive
same,odorant receptor agonist call,[8],inactive
same,odorant receptor agonist call,[1],active
same,odorant receptor agonist call,[9],inactive
same,odorant receptor agonist call,[10],inactive
same,odorant receptor agonist call,[11],inactive
same,odorant receptor agonist call,[12],inactive
same,odorant receptor agonist call,[13],inactive
same,odorant receptor agonist call,[14],inactive
same,odorant receptor agonist call,[4],inactive
same,odorant receptor agonist call,[15],inactive
same,odorant receptor agonist call,[16],inactive
same,odorant receptor agonist call,[17],inactive
same,odorant receptor agonist call,[18],inactive
same,odorant receptor agonist call,[19],inactive
Cc1c([N+](=O)[O-])c(C)c([N+](=O)[O-])c(C(C)(C)C)c1[N+](=O)[O-],odorant receptor agonist call,[6],inactive
same,odorant receptor agonist call,[7],inactive
same,odorant receptor agonist call,[8],inactive
same,odorant receptor agonist call,[1],inactive
same,odorant receptor agonist call,[10],inactive
same,odorant receptor agonist call,[12],inactive
same,odorant receptor agonist call,[14],inactive
same,odorant receptor agonist call,[4],inactive
same,odorant receptor agonist call,[16],inactive
same,odorant receptor agonist call,[18],inactive
CC(C=O)Cc1ccc2c(c1)OCO2 (stereo not drawn),odorant receptor agonist call,[4],active
same,odorant receptor agonist call,[20],inactive
same,odorant receptor agonist call,[15],inactive
O=Cc1ccco1,odorant receptor agonist call,[1],inactive
CCC1CCC(=O)O1 (stereo not drawn),odorant receptor agonist call,[1],inactive
Cc1cccc(C)c1,odorant receptor agonist call,[10],inactive
Cc1ccc(O)c(C)c1,odorant receptor agonist call,[1],inactive
OCc1ccco1,odorant receptor agonist call,[1],active
same,odorant receptor agonist call,[2],active
same,odorant receptor agonist call,[3],inactive
O=C(O)Cc1ccccc1,odorant receptor agonist call,[1],inactive
C=CCc1ccc2c(c1)OCO2,odorant receptor agonist call,[4],inactive
C=CCSSCC=C,odorant receptor agonist call,[1],inactive
same,odorant receptor agonist call,[2],active
same,odorant receptor agonist call,[3],active
SCc1ccco1,odorant receptor agonist call,[1],active
same,odorant receptor agonist call,[2],active
same,odorant receptor agonist call,[3],active
CCOC(=O)Cc1ccccc1,odorant receptor agonist call,[1],active
same,odorant receptor agonist call,[2],active
same,odorant receptor agonist call,[3],active
O=c1cc(O)c2ccccc2o1,odorant receptor agonist call,[1],inactive
Cc1ccccc1O,odorant receptor agonist call,[1],inactive
CSSC,odorant receptor agonist call,[1],inactive
SCc1ccccc1,odorant receptor agonist call,[1],active
same,odorant receptor agonist call,[2],active
same,odorant receptor agonist call,[3],active
COc1ccc(C=O)cc1,odorant receptor agonist call,[1],active
same,odorant receptor agonist call,[2],active
same,odorant receptor agonist call,[3],active
same,odorant receptor agonist call,[10],inactive

# Reference: the M2OR odorant receptor database
